This is an account of results in the M2OR odorant receptor database.

What all share (conditions): stereoisomer not certain
Experiment [1] deals with T1, Or10j5 (Mus musculus) (UniProt Q62007).
T1 sequence (whole entry): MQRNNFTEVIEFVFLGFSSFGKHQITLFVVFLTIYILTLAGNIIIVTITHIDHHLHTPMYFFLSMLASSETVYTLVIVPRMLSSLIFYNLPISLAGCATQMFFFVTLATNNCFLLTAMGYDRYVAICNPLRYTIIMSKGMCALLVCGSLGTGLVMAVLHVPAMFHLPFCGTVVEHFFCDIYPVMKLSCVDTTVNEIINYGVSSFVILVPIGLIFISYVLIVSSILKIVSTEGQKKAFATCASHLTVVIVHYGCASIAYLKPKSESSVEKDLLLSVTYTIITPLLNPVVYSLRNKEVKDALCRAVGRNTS
The method in brief: (§1)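 Transient luciferase assays in mammalian cell lines were common, though methods varied by source. The values come from published papers and their supplementary material, with extra details from the original authors when needed. Responsive refers to a measured signal the original authors judged statistically different from baseline, and non-responsive (inactive) to the remainder.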

Experiment [2] deals with T2, Or1m1 (Mus musculus) (UniProt Q8VFM9).
T2 sequence (whole entry): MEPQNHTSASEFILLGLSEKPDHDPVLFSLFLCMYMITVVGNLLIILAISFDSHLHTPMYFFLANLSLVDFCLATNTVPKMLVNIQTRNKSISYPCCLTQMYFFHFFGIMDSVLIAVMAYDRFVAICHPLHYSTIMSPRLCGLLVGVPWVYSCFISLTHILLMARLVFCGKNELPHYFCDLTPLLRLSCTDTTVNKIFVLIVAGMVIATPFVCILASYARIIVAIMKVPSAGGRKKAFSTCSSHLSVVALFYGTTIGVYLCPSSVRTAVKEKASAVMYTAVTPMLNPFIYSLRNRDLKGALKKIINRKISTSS
The method in brief: as §1

In experiment [3] the target is T3, Or2c1 (Mus musculus) (UniProt P23275).
T3 sequence (whole entry): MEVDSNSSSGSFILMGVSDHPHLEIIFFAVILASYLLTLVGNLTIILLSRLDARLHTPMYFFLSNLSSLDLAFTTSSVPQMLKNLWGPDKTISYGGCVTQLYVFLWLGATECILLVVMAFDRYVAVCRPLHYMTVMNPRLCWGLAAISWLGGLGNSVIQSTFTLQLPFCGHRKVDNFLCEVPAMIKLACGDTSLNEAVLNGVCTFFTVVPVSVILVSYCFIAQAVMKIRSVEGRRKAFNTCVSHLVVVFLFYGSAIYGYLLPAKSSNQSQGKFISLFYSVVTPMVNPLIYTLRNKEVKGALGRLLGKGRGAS
The method, boiled down: as §1

Experiment [4] deals with T4, Or5ar1 (Mus musculus) (UniProt Q8VGS3).
T4 sequence (whole entry): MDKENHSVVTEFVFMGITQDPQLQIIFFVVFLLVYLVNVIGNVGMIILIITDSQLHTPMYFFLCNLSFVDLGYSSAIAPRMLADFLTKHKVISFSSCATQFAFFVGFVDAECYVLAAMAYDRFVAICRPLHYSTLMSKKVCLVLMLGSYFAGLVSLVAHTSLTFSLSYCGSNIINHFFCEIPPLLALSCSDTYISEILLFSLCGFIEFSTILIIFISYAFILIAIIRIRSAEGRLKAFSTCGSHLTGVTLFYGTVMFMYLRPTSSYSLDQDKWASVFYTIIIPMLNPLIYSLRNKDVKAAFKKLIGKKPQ
The method, boiled down: as §1

The target in experiment [5] is T5, Or5an6 (Mus musculus) (UniProt Q8VFV4).
T5 sequence (whole entry): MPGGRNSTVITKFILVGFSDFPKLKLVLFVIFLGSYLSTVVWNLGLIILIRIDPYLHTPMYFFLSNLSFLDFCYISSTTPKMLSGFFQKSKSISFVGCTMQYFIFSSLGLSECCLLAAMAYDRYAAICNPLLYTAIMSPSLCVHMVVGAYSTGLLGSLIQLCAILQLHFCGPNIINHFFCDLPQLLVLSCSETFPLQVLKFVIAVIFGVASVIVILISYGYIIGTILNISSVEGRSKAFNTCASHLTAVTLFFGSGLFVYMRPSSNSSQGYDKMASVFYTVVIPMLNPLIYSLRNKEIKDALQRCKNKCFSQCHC
The method in brief:
as §1
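Also: active if original authors judged signal statistically different from baseline.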

For the compound `O=C(O)CCCCCCCCCCBr`, in experiment [1], the “odorant receptor agonist call” value is “inactive”.

With `CCCC(=O)C(C)=O`, the “odorant receptor agonist call” value in experiment [2] and in experiment [4] was “inactive” throughout. In experiment [3], the “odorant receptor agonist call” value was “active”.

With `CC(=O)OCC=C(C)C`, the “odorant receptor agonist call” value in experiment [2] and in experiment [3] was “inactive” each time. The “odorant receptor agonist call” value in experiment [4] was “active”.

As for `CCCCCCC(C)=O`, the “odorant receptor agonist call” value in experiment [2], in experiment [3] and in experiment [4] was “inactive” in each case.

As to `C=C(C)C1CCC(C)C(=O)C1` (stereo unspecified), the “odorant receptor agonist call” value in experiment [2], in experiment [3] and in experiment [4] was “inactive” throughout.

As for `CCOC(=O)C(C)C`, the “odorant receptor agonist call” value in experiment [2], in experiment [3] and in experiment [4] was “inactive” each time.

`CC(=O)Oc1ccccc1`: the “odorant receptor agonist call” value in experiment [2], in experiment [3] and in experiment [4] was “inactive” each time.

Regarding `O=C1CCOc2ccccc21`, the “odorant receptor agonist call” value in experiment [2], in experiment [3] and in experiment [4] was “inactive” in each case.

Regarding `CCCC(C)=O`, the “odorant receptor agonist call” value in experiment [1], in experiment [3] and in experiment [4] was “inactive” throughout.

On to `CCC(=O)O`, for which the “odorant receptor agonist call” value in experiment [2], in experiment [3] and in experiment [4] was “inactive” in each case.

On to `CCCCCC=O`, for which the “odorant receptor agonist call” value in experiment [2], in experiment [3] and in experiment [4] was “inactive” in each case.

With `CC(C)=CCCC(C)CCO` (stereo unspecified), the “odorant receptor agonist call” value in experiment [2], in experiment [3] and in experiment [4] was “inactive” in each case.

With `CCCCCCCCS`, the “odorant receptor agonist call” value in experiment [2] and in experiment [4] was “inactive” throughout. Moreover, in experiment [3], the “odorant receptor agonist call” value is “active”.

Regarding `CCCCCC(=O)CC`, the “odorant receptor agonist call” value in experiment [2], in experiment [3] and in experiment [4] was “inactive” in each case.

As to `CCCCCCCC(C)=O`, the “odorant receptor agonist call” value in experiment [2], in experiment [3] and in experiment [4] was “inactive” in each case.

Regarding `CC1CC=CCCCCCCCCCC(=O)C1` (stereo unspecified), the “odorant receptor agonist call” value in experiment [2] and in experiment [4] was “inactive” in each case. In addition, the “odorant receptor agonist call” value in experiment [5] is “active”.

Consider `CCCCCOC(=O)CCCCC`, for which the “odorant receptor agonist call” value in experiment [2] and in experiment [4] was “inactive” each time. The “odorant receptor agonist call” value in experiment [3] was “active”.

On to `CCCCCCOC(C)=O`, for which the “odorant receptor agonist call” value in experiment [2], in experiment [3] and in experiment [4] was “inactive” each time.

As for `CCCCCCCCCCCO`, the “odorant receptor agonist call” value in experiment [1], in experiment [2] and in experiment [4] was “inactive” throughout.

Take `O=C1Cc2ccccc2O1`: the “odorant receptor agonist call” value in experiment [2] and in experiment [4] was “inactive” in each case. For the same compound, the “odorant receptor agonist call” value in experiment [3] was “active”.

As for `c1ccccc1`, the “odorant receptor agonist call” value in experiment [2], in experiment [3] and in experiment [4] was “inactive” each time.

For `C=CCOC(=O)CCCCCC`, the “odorant receptor agonist call” value in experiment [2], in experiment [3] and in experiment [4] was “inactive” in each case.

In the case of `CC12CCC(CC1=O)C2(C)C` (stereo unspecified), the “odorant receptor agonist call” value in experiment [2], in experiment [3] and in experiment [4] was “inactive” each time.

In the case of `CCCCCCCCCCO`, the “odorant receptor agonist call” value in experiment [2], in experiment [3] and in experiment [4] was “inactive” throughout.

As for `CCCCC(=O)CC`, the “odorant receptor agonist call” value in experiment [2], in experiment [3] and in experiment [4] was “inactive” in each case.

On to `CCCCCCCC(=O)[O-].[H+]`, for which the “odorant receptor agonist call” value in experiment [1] and in experiment [3] was “active” throughout. Besides, the “odorant receptor agonist call” value in experiment [4] is “inactive”.

Turning to `CCCCC(C)=O`, the “odorant receptor agonist call” value in experiment [2], in experiment [3] and in experiment [4] was “inactive” in each case.

Regarding `CCCCCCCCC(=O)O`, the “odorant receptor agonist call” value in experiment [2] and in experiment [4] was “inactive” in each case. The “odorant receptor agonist call” value in experiment [3] is “active”.

As for `CCCCCCCCCS`, the “odorant receptor agonist call” value in experiment [2], in experiment [3] and in experiment [4] was “inactive” each time.

`O=C(c1ccccc1)c1ccccc1`: the “odorant receptor agonist call” value in experiment [2], in experiment [3] and in experiment [4] was “inactive” in each case.

In the case of `CCCCCOC(=O)CCC`, the “odorant receptor agonist call” value in experiment [2] and in experiment [4] was “inactive” each time.

Consider `CCCCOC=O`, for which the “odorant receptor agonist call” value in experiment [2], in experiment [3] and in experiment [4] was “inactive” throughout.

For `CC(=O)OCc1ccccc1`, the “odorant receptor agonist call” value in experiment [2], in experiment [3] and in experiment [4] was “inactive” in each case.

For `CCc1ccc(O)cc1`, the “odorant receptor agonist call” value in experiment [2] and in experiment [4] was “inactive” in each case.

In the case of `CCC(=O)C(=O)CC`, the “odorant receptor agonist call” value in experiment [2] and in experiment [4] was “inactive” throughout. Besides, in experiment [3], the “odorant receptor agonist call” value was “active”.
